Reference: ChEMBL document CHEMBL3580554, “Design, synthesis, and anticonvulsant activity of new hybrid compounds derived from 2-(2,5-dioxopyrrolidin-1-yl)propanamides and 2-(2,5-dioxopyrrolidin-1-yl)butanamides” (J Med Chem, 2015)

Columns and labels:
[1] = test system: Liver microsome; test: Drug level in human liver microsomes treated with 50 uM 1-(1-Oxo-1-{4-[3-(trifluoromethyl)phenyl]piperazin-1-yl}-propan-2-yl)pyrrolidine-2,5-dione assessed as compound formation in presence of NADPH regeneration system pre-incubated at 37 degC for 5 min and measured 2 hrs after post NADPH system addition by UPLC and LC-MS/MS method; type: ADME
How it was run: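 The compound was incubated 2 h with human liver microsomes. Metabolites were detected by full-scan chromatogram and identified by LC/MS from their [M+H]+ molecular masses.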

[2] = organism: Rattus norvegicus; test: Inhibition of [125I]omega-conotoxin GVIA binding to N-type calcium channel in rat cerebral cortex synaptosomes at 100 uM incubated for 30 mins by scintillation counting based radioligand displacement assay; type: subcellular
[3] = organism: Rattus norvegicus; test: Inhibition of [3H]BTX binding to sodium channel site 2 in rat cerebral cortex synaptosomes at 1 uM incubated for 60 mins by scintillation counting based radioligand displacement assay; type: subcellular
How it was run: (§1)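 Synaptoneurosomal preparations from rat cerebral cortex were used. The read-out was inhibition of specific [3H]BTX binding to the voltage-sensitive sodium channel (site 2), expressed as % inhibition of control specific binding. Compounds were tested at 1, 10, 100 and 500 μM. Inhibition above 50% was taken as significant.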

[4] = organism: Rattus norvegicus; test: Inhibition of [3H]BTX binding to sodium channel site 2 in rat cerebral cortex synaptosomes at 100 uM incubated for 60 mins by scintillation counting based radioligand displacement assay; type: subcellular; how it was run: as §1
[5] = organism: Rattus norvegicus; test: Inhibition of [3H]BTX binding to sodium channel site 2 in rat cerebral cortex synaptosomes at 10 uM incubated for 60 mins by scintillation counting based radioligand displacement assay; type: subcellular; how it was run: as §1
[6] = organism: Rattus norvegicus; test: Inhibition of [3H]BTX binding to sodium channel site 2 in rat cerebral cortex synaptosomes at 500 uM incubated for 60 mins by scintillation counting based radioligand displacement assay; type: subcellular; how it was run: as §1
[7] = test system: Mus musculus; test: Anticonvulsant activity in Swiss mouse assessed as protection against seizures at 100 mg/kg, ip dosed 0.25 hrs before initiation of maximal electroconvulsions by maximal electroshock test; type: functional
How it was run: (§2)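 Mice were dosed i.p. at a fixed 300 or 100 mg/kg (6 Hz: 100 mg/kg only). Protection was then scored against MES, sc PTZ or 6 Hz seizures at pretreatment times of 0.25, 0.5, 1 and 2 h. Groups were four mice, scored as number protected / number tested. This also gives the time course and time of peak effect.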

[8] = test system: Mus musculus; test: Anticonvulsant activity in Swiss mouse assessed as protection against seizures at 100 mg/kg, ip dosed 2 hrs before initiation of maximal electroconvulsions by maximal electroshock test; type: functional; how it was run: as §2
[9] = test system: Mus musculus; test: Anticonvulsant activity in Swiss mouse assessed as protection against seizures at 300 mg/kg, ip dosed 0.5 hrs before initiation of maximal electroconvulsions by maximal electroshock test; type: functional; how it was run: as §2
[10] = test system: Mus musculus; test: Anticonvulsant activity in Swiss mouse assessed as protection against seizures at 300 mg/kg, ip dosed 2 hrs before initiation of maximal electroconvulsions by maximal electroshock test; type: functional; how it was run: as §2
[11] = test system: Mus musculus; test: Anticonvulsant activity in Swiss mouse assessed as protection against seizures at 100 mg/kg, ip dosed 0.5 hrs before initiation of maximal electroconvulsions by maximal electroshock test; type: functional; how it was run: as §2
[12] = test system: Mus musculus; test: Anticonvulsant activity in Swiss mouse assessed as protection against seizures at 300 mg/kg, ip dosed 1 hr before initiation of maximal electroconvulsions by maximal electroshock test; type: functional; how it was run: as §2
[13] = test system: Mus musculus; test: Anticonvulsant activity in ip dosed Swiss mouse assessed as protection against seizures measured at 0.25 hrs of time to peak effect by maximal electroshock test; type: functional
How it was run: (§3)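 Median effective doses (ED50, mg/kg) were determined i.p. in mice at the time of peak effect in the MES, sc PTZ or 6 Hz tests. Only compounds giving at least 50% protection at 100 mg/kg in that test were taken forward.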

[14] = test system: Mus musculus; test: Anticonvulsant activity in Swiss mouse assessed as protection against seizures at 300 mg/kg, ip dosed 0.25 hrs before initiation of maximal electroconvulsions by maximal electroshock test; type: functional; how it was run: as §2
[15] = test system: Mus musculus; test: Anticonvulsant activity in Swiss mouse assessed as protection against seizures at 100 mg/kg, ip dosed 1 hr before initiation of maximal electroconvulsions by maximal electroshock test; type: functional; how it was run: as §2
[16] = Toxicity in ip dosed Swiss mouse assessed as induction of motor performance impairment measured within 60 seconds measured at 0.5 hrs of time to peak effect by Chimney test; type: organism-based; details: in vivo
How it was run: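 Neurotoxicity was measured i.p. in mice by the chimney test for motor impairment. It was given as the median neurotoxic dose (TD50, mg/kg) at the time of peak effect.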

[17] = test system: Mus musculus; test: Anticonvulsant activity in Swiss mouse assessed as protection against seizures at 300 mg/kg, ip dosed 0.5 hrs before pentylenetetrazole challenge by subcutaneous pentylenetetrazole seizure test; type: functional; how it was run: as §2
[18] = test system: Mus musculus; test: Anticonvulsant activity in Swiss mouse assessed as protection against seizures at 100 mg/kg, ip dosed 0.5 hrs before pentylenetetrazole challenge by subcutaneous pentylenetetrazole seizure test; type: functional; how it was run: as §2
[19] = test system: Mus musculus; test: Anticonvulsant activity in Swiss mouse assessed as protection against seizures at 300 mg/kg, ip dosed 2 hrs before pentylenetetrazole challenge by subcutaneous pentylenetetrazole seizure test; type: functional; how it was run: as §2
[20] = test system: Mus musculus; test: Anticonvulsant activity in Swiss mouse assessed as protection against seizures at 300 mg/kg, ip dosed 0.25 hrs before pentylenetetrazole challenge by subcutaneous pentylenetetrazole seizure test; type: functional; how it was run: as §2
[21] = test system: Mus musculus; test: Anticonvulsant activity in Swiss mouse model of 6 Hz psychomotor seizure mode assessed as protection against seizures at 100 mg/kg, ip dosed 0.25 hrs before 6 Hz electrical stimulation by 6 Hz test; type: functional; how it was run: as §2
[22] = test system: Mus musculus; test: Anticonvulsant activity in Swiss mouse assessed as protection against seizures at 300 mg/kg, ip dosed 1 hr before pentylenetetrazole challenge by subcutaneous pentylenetetrazole seizure test; type: functional; how it was run: as §2
[23] = test system: Mus musculus; test: Anticonvulsant activity in Swiss mouse model of 6 Hz psychomotor seizure mode assessed as protection against seizures at 100 mg/kg, ip dosed 0.5 hrs before 6 Hz electrical stimulation by 6 Hz test; type: functional; how it was run: as §2
[24] = organism: Mus musculus; test: Protective index, ratio of neurotoxic TD50 in Swiss mouse by Chimney test to anticonvulsant ED50 in Swiss mouse measured at 0.5 hrs of time to peak effect by maximal electroshock test
How it was run: (§4)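 Protective index was calculated as TD50 (chimney test, mouse, i.p.) divided by ED50 from the matching MES, sc PTZ or 6 Hz test, both taken at the time of peak effect.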

[25] = test system: Mus musculus; test: Protective index, ratio of neurotoxic TD50 in Swiss mouse by Chimney test to anticonvulsant ED50 in Swiss mouse measured at 0.5 hrs of time to peak effect by subcutaneous pentylenetetrazole seizure test; type: functional; how it was run: as §4
[26] = test system: Mus musculus; test: Anticonvulsant activity in Swiss mouse assessed as protection against seizures at 100 mg/kg, ip dosed 2 hrs before pentylenetetrazole challenge by subcutaneous pentylenetetrazole seizure test; type: functional; how it was run: as §2
[27] = test system: Mus musculus; test: Anticonvulsant activity in Swiss mouse assessed as protection against seizures at 100 mg/kg, ip dosed 1 hr before pentylenetetrazole challenge by subcutaneous pentylenetetrazole seizure test; type: functional; how it was run: as §2
[28] = test system: Mus musculus; test: Anticonvulsant activity in ip dosed Swiss mouse assessed as protection against seizures measured at 0.5 hrs of time to peak effect by maximal electroshock test; type: functional; how it was run: as §3
[29] = test system: Mus musculus; test: Anticonvulsant activity in ip dosed Swiss mouse assessed as protection against seizures measured at 0.5 hrs of time to peak effect by 6 Hz test by 6 Hz psychomotor seizure test; type: functional; how it was run: as §3
[30] = organism: Mus musculus; test: Protective index, ratio of neurotoxic TD50 in Swiss mouse by Chimney test to anticonvulsant ED50 in Swiss mouse measured at 0.5 hrs of time to peak effect by 6 Hz test by 6 Hz psychomotor seizure test; type: functional; how it was run: as §4
[31] = test system: Mus musculus; test: Anticonvulsant activity in ip dosed Swiss mouse assessed as protection against seizures measured at 0.5 hrs of time to peak effect by subcutaneous pentylenetetrazole seizure test; type: functional; how it was run: as §3
[32] = test system: Mus musculus; test: Anticonvulsant activity in Swiss mouse model of 6 Hz psychomotor seizure mode assessed as protection against seizures at 100 mg/kg, ip dosed 1 hr before 6 Hz electrical stimulation by 6 Hz test; type: functional; how it was run: as §2
[33] = test system: Mus musculus; test: Anticonvulsant activity in Swiss mouse model of 6 Hz psychomotor seizure mode assessed as protection against seizures at 100 mg/kg, ip dosed 2 hrs before 6 Hz electrical stimulation by 6 Hz test; type: functional; how it was run: as §2
[34] = test system: Mus musculus; test: Anticonvulsant activity in Swiss mouse assessed as protection against seizures at 100 mg/kg, ip dosed 0.25 hrs before pentylenetetrazole challenge by subcutaneous pentylenetetrazole seizure test; type: functional; how it was run: as §2

CC(C(=O)N1C=CN(c2cccc(C(F)(F)F)c2)CC1)N1C(=O)CCC1=O (stereo not given)
Drug metabolism [1]: metabolite_detected

O=C(C(CO)N1C(=O)CC(O)C1=O)N1C=CN(c2cccc(C(F)(F)F)c2)CC1 (stereo not given)
Drug metabolism [1]: metabolite_detected

O=C(C(CO)N1C(=O)CCC1O)N1CCN(c2cccc(C(F)(F)F)c2)CC1 (stereo not given)
Drug metabolism [1]: metabolite_detected

CC(C(=O)N1CCN(c2ccc(O)c(C(F)(F)F)c2)CC1)N1C(=O)CCC1=O (stereo not given)
Drug metabolism [1]: metabolite_detected

CC1(C)O[C@@H]2[C@@H](CO[C@@]3(COS(N)(=O)=O)OC(C)(C)O[C@@H]23)O1
inhibition [2]: 3.1%

NC(=O)N1c2ccccc2C=Cc2ccccc21
inhibition [3]: 2.7%
inhibition [4]: 17.4%
inhibition [5]: 4.6%
inhibition [6]: 33.6%

CC(C(=O)N1CCN(c2ccccc2)CC1)N1C(=O)CCC1=O (racemic)
Activity [7]: 50%
Activity [8]: 0%
Activity [9]: 50%
Activity [10]: 0%
Activity [11]: 0%
Activity [12]: 50%
ED50 [13]: 164 mg/kg
Activity [14]: 100%
Activity [15]: 0%

CC(C(=O)N1CCN(c2cccc(Cl)c2)CC1)N1C(=O)CCC1=O (racemic)
TD50 at 0.5 h [16]: 202 mg/kg
Activity [17]: 75%
Activity [7]: 50%
Activity [18]: 75%
Activity [19]: 75%
Activity [8]: 0%
Activity [9]: 100%
Activity [20]: 75%
Activity [21]: 100%
Activity [22]: 75%
Activity [10]: 50%
Activity [11]: 75%
Activity [23]: 100%
Ratio TD50/ED50 [24]: 1.69
Ratio TD50/ED50 [25]: 2.9
Activity [26]: 25%
Activity [12]: 75%
Activity [27]: 50%
Activity [14]: 75%
ED50 [28]: 119 mg/kg
ED50 [29]: 50.4 mg/kg
Ratio TD50/ED50 [30]: 4
ED50 [31]: 69.6 mg/kg
Activity [32]: 75%
Activity [33]: 25%
Activity [34]: 50%
Activity [15]: 50%
